Source: PubChem
Only some compounds are listed: those with a hit (about 2.3% of all), similar ones and a draw of the others.
MMP-13 inhibitor – human MMP13 inhibitors, primary screen, biochemical, FRET peptide cleavage; MMP-13 fTHP FRET cleavage, Mca fluorescence; 0.07% of 65,000 active; inhibition, % at 4 µM; AID 570, 2006; Collagenase 3 (Homo sapiens), P45452;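 active means inhibition above the mean of compound-free control plate wells plus 3 SD, cut at about 14% in these data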;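 further: 0% = DMSO wells and 100% = wells with reference MMP-13 inhibitor after basal subtraction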
RORa activator – activators of orphan receptor RORA, primary screen, cell-based, luminescence; Nuclear receptor ROR-alpha (Homo sapiens), P35398; CHO-K1 Gal4-RORA LBD luciferase reporter; percent increase over mock-subtracted basal signal; activation, % at 10 µM; 1.5% of 65,000 active;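 active means activation above the mean of all tested compounds plus 3 SD, cut at about 49% in these data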;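 further: 0% = DMSO-treated RORA cells and 100% = added signal equal to DMSO minus mock-transfected cells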
MT1-MMP txn act – MT1-MMP promoter reporter activation – cell-based, luciferase luminescence, primary screen | HT1080 MT1-MMP promoter luciferase reporter, overnight; stronger effect = higher value | activation factor at 10 µM | 0.16% of 86,000 active | AID 750, 2007;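 active means activation factor of at least 2 for MT1-MMP transcription at 10 µM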
WNV NS2B-NS3 inh – inhibitors of WNV NS2B-NS3 protease, primary screen, biochemical, fluorogenic substrate; Genome polyprotein (West Nile virus), P06935; fluorogenic substrate Ex360/Em465; stronger effect = lower value; z-score (no concentration beside the values); 0.18% of 65,000 active; in the data active means z-score below about -3
Target sequence (P06935 1371-1501 limits assumed): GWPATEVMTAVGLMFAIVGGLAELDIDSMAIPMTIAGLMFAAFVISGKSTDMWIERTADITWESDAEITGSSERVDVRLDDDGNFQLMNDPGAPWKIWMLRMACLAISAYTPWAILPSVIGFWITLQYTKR
Target sequence (P06935 1502-1679 limits assumed): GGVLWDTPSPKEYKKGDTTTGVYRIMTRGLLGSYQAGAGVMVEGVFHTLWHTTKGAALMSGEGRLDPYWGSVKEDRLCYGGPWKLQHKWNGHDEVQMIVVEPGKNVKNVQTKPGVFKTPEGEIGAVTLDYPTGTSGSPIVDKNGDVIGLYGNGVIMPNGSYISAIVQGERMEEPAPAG
SF-1 act – activators of human SF-1, primary screen, cell-based, CHO-K1, Gal4-SF-1 LBD, luciferase luminescence; Steroidogenic factor 1 (Homo sapiens), Q13285; CHO-K1 Gal4-SF-1 LBD luciferase reporter; % increase over DMSO SF-1-specific signal; activation, % at 10 µM; 1.9% of 65,000 active; AID 522, 2006;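 active means activation above the mean activation of all tested compounds plus 3 SD, cut at about 50% in these data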
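Test system: transient Gal4-SF-1 LBD reporter, CHO-K1; Amount: 4,000 CHO-K1 cells per well; Doses: 10 µM only; Timing: compound exposure 20 h at 37 °C; Signal: luciferase light emission; Read-out basis: percent activation relative to DMSO median and mock-transfected background; Control set: DMSO negative control and −SF1 background wells; Replicates: one test per compound.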
An asterisk follows results filed as active; x = not tested or not shown.

SMILES	MMP-13 inhibitor	RORa activator	MT1-MMP txn act	WNV NS2B-NS3 inh	SF-1 act
CCOC(=O)c1cc(NC(=O)N2CCCCC2)c(C)nc1C	7.1	-6.3	1.2	0.4	-2.0
O=c1c2c3c(sc2nc2sc(CN4CCOCC4)cn12)CCCC3	1.2	3.1	1.1	1.29	24.9
CCOC(=O)c1c(C)[nH]c(C)c1C(=O)COC(=O)c1ccc(Cl)c(S(N)(=O)=O)c1	x	x	1.1	x	x
Nc1nc(SCc2ccc(Cl)cc2)ns1	4.0	30.5	1.4	-0.69	12.9
Cc1nn(-c2ccccc2)c(Cl)c1C1C(C#N)=C(N)OC2=C1C(=O)CCC2 (stereo unspecified)	3.1	-23.0	1.1	-0.78	-10.8
CNC(=O)NC(=O)CSc1nc2ccccc2n1CCOC	x	x	1.1	x	x
COC(=O)C1(Cc2ccccc2)C=C2C(=C(C(C)C)C(=O)C2C)CN1 (stereo unspecified)	x	x	2.1*	x	x
COC(=O)c1ccc(NC(=O)CN(c2ccc(OC)cc2)S(C)(=O)=O)cc1	-0.7	66.4*	1.9	0.39	74.8*
CCOc1ccc(NC(=O)CN(C2CCCCC2)S(C)(=O)=O)cc1	x	x	1.2	x	x
CCC(=O)Nc1cc(C)c(NC(=O)C23CC4CC(CC(C4)C2)C3)cn1	-7.1	-8.3	1.1	-0.68	-10.8
CCCC[C@H]1C[C@@H]1[C@@H]1N(P(=O)(c2ccccc2)c2ccccc2)C[C@@](O)(c2ccccc2)CC12CC2	x	x	1.1	x	x
CCN1C(=O)c2ccccc2S(=O)(=O)c2ccc(C(=O)NCc3cccnc3)cc21	-0.7	-8.3	1.1	0.84	-8.0
Cc1nn(Cc2ccccc2)c2c1C(c1cccc(Cl)c1)C(C#N)=C(N)O2 (stereo unspecified)	x	x	1.1	x	x
CCCC[C@@H]1C[C@H]1C(NS(=O)(=O)c1cccc2cccnc12)c1ccc(-c2ccccc2)cc1 (stereo partly specified)	x	x	1.3	x	x
CCOC(=O)C1=C(CCc2ccccc2)NC(=O)NC1c1ccc(Cl)cc1 (stereo unspecified)	x	x	1.1	x	x
Cc1cc(C(=O)Nc2sc3c(c2C#N)CCC3)no1	0.8	60.3*	1.2	-0.68	115.6*
Cc1ccccc1C(=O)Nc1ccc(Cl)cn1	3.6	56.4*	1.4	-1.08	18.6
CC(C)OC(=O)c1cccc(NC(=O)c2ccccc2)c1	x	x	2.1*	x	x
O=C(Nc1ccc(-c2noc(CCc3ccccc3)n2)cc1)c1cccnc1	0.1	41.0	1.2	-0.85	44.3
Cc1nnc(-n2ncc(C#N)c2N)c2nn(-c3ccccc3F)c(C)c12	x	x	1.1	x	x
Cn1c(NCc2c[nH]c3ccccc23)nc2ccccc21	1.6	63.8*	1.5	1.38	77.6*
CCNc1nc(-c2ccc(Cl)cc2)cs1	6.5	50.1*	1.1	0.14	15.9
CCN(CC(=O)Nc1ccccc1OC)C(=O)C1CC2C=CC1C2 (stereo unspecified)	-2.8	4.8	1.1	-7.51*	-11.2
CC(C)n1c(SCC(=O)Nc2ccccc2)nc2c1c(=O)n(C)c(=O)n2C	x	x	1	x	x
CCC1=C(OC(=O)N(CC)CC)N2C(=O)OC(=NCCOC)[C@]2(C)[C@H]2C1=CC[C@H]1C(=O)N(CC)C(=O)[C@H]12	x	x	1.1	x	x
SMILES	MMP-13 inhibitor	RORa activator	MT1-MMP txn act	WNV NS2B-NS3 inh	SF-1 act
COc1cccc(NC(=O)c2ccco2)c1	-1.4	54.2*	1.5	0.47	26.6
COC(=O)[C@@]1(Cc2ccc(F)cc2)[C@H]2c3cc(C(=O)N4CCCC4)n(Cc4cccc5ccccc45)c3C[C@H]2CN1C(=O)c1ccccc1	x	x	1.2	x	x
COC(=O)C1=C(CCc2ccccc2)NC(=O)NC1c1cccc([N+](=O)[O-])c1 (stereo unspecified)	x	x	1.1	x	x
O=c1c2ccccc2nc(N2CCN(c3ccccc3)CC2)n1Cc1ccccc1	-12.8	-13.0	1.1	-0.88	-0.5
Cc1ccc(C(=O)/C=C/Nc2ccccc2C(N)=O)o1	-28.5	34.5	0.9	-1.17	63.2*
O=Cc1cn(-c2ccccc2)nc1-c1cc2ccccc2oc1=O	x	x	1.2	x	x
CC(=O)Nc1sc2c(c1C#N)CCCCC2	0.1	-4.7	1.2	-0.00551	10.3
Fc1ccccc1CSc1nnc(-c2ccccc2)o1	2.2	41.2	0.9	0.95	57.8*
O=c1oc2c3c4c(cc2cc1-c1nc2ccccc2[nH]1)CCCN4CCC3	-50.1	52.1*	1.4	0.43	44.3
CCN(CC)CC(=O)Nc1nc(-c2ccc(Cl)cc2)cs1	x	x	1.2	x	x
c1coc(C2Nc3ccccc3-c3nc4ccccc4n32)c1 (stereo unspecified)	-308.1	70.7*	1.3	0.45	75.5*
O=C(/C=C/Nc1cccc(O)c1)c1ccccc1	4.0	12.4	x	-0.63	57.4*
CCOc1ccc(C2C=C(c3ccccc3)Nc3nnnn32)cc1 (stereo unspecified)	-4.2	56.5*	1.5	-0.9	41.2
O=C(Nc1ccc(N2CCOCC2)c(Cl)c1)C1CCCCC1	1.8	49.4*	1.4	-0.62	46.8
c1ccc(-n2cnnc2SCc2nc3ccccc3s2)cc1	-4.0	33.7	1.6	0.39	58.0*
CCc1ccc(Nc2nnc(SCc3cc(=O)n4ccsc4n3)s2)cc1	x	x	1.1	x	x
COc1ccc(S(=O)(=O)N(CCc2ccccc2)CC(=O)O)cc1	x	x	1.2	x	x
C=CCNC(=O)CC(C)C(CCCCC)C(=O)O (stereo unspecified)	1.3	5.1	1.1	0.53	-7.3
Cc1c(C(=O)NCc2ccoc2)oc2ccc3c(c12)C(=O)CC(C)(C)O3	-20.0	71.2*	1.8	1.01	73.0*
O=C(NCC1COc2ccccc2O1)c1ccc(NC(=O)c2ccco2)cc1 (stereo unspecified)	1.6	9.8	1	-0.2	2.7
CCC(C)(C)n1nnnc1C(c1cccnc1)N1CCN(c2cccc(C(F)(F)F)c2)CC1 (stereo unspecified)	x	x	1.2	x	x
COc1ccc(OCc2nc3ccccc3[nH]2)cc1	x	x	0.6	x	x
COC(=O)[C@@]1(Cc2ccc(OC)cc2)[C@H]2c3cc(C(=O)N(C)C)n(Cc4cc(C)n(C)n4)c3C[C@H]2CN1C(=O)c1ccccc1	x	x	1.1	x	x
Cc1noc(C(=O)Nc2sc3c(c2C#N)CCC3)c1Cl	-1.8	52.0*	1.2	0.4	47.7
COc1cc(C2c3c(oc4c(C)cc(C)cc4c3=O)C(=O)N2Cc2cccnc2)ccc1O (stereo unspecified)	31.9*	-4.5	1	0.56	9.7
Cc1nc2c(C)cccn2c1/C(O)=C1\C(=O)C(=O)N(CCN2CCOCC2)C1c1cccs1 (stereo unspecified)	x	x	1.2	x	x
CC(C)C(=O)Nc1ccc(NC(=O)c2ccccc2Cl)nc1	-1.2	61.6*	1.6	0.73	37.6
c1csc(CSc2nnc3sc4ccccc4n23)c1	-0.3	51.0*	1.6	-0.17	39.7
CCN(CC)S(=O)(=O)c1cc(C(=O)Nc2ccc(Cl)cn2)ccc1C	7.5	46.7	0.9	-1.25	61.3*
COCCn1c(COC)nc2ccccc21	-0.4	3.0	1	-0.13	5.9
